# Assay outcomes as filed in PubChem BioAssay.
# dFosB act = activators of mouse delta FosB homodimer | purified delta FosB, TAMRA-CDK5 oligo fluorescence polarization; percent of positive-control signal above neutral wells | P13346 | activation, % at 25 µM | 340,000 compounds, 0.99% hits;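 active = mean activation above about 17%, with every replicate also reaching it, limit read from the data, passing the limit was not always enough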
# CAL PDZ FP-1 = inhibitors of human CAL PDZ peptide binding | Q9HD26 | purified CAL PDZ, TMR-peptide fluorescence polarization, 1 h | inhibition, % at 24.9 µM | 300,000 compounds, 0.92% hits;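 active = mean inhibition of at least 30% with at least half of replicates also reaching 30%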;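 note: 0% = DMSO neutral control and 100% = excess unlabeled competitor peptide PRC23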
# CDK5 inh = CDK5/p35 (human) kinase inhibition. 330,000 compounds, 0.01% hits. inhibition, % at 10 µM. Q00535+Q15078. Recombinant CDK5/p35, ADP-Glo luminescence, 60 min;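 active = highest replicate inhibition of at least 50% and at least 75% of replicates reaching 50%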;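 note: plate controls were DMSO neutral control for no effect and GW8510 at 10 µM for full effect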
# CAL PDZ FP-2 = blocks peptide binding to human CAL PDZ domain | AID 504414 | inhibition, % at 20 µM | Q9HD26 | 330,000 compounds, 0.02% hits | purified CAL PDZ, TMR-peptide fluorescence polarization, 1 h;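 active = highest replicate inhibition of at least 40%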;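 note: plate controls were DMSO neutral control wells for no effect and unlabeled competitor peptide control wells for full effect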
#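 material = purified tagged CAL PDZ domain construct (CerCALP) | buffer or medium = sodium phosphate/NaCl buffer pH 7.4 with TCEP, IgG, Thesit | reagent = TMR-labelled reporter peptide T*-PRC34 bound in PDZ groove | incubation = 1 h room-temperature incubation prior to read | measured by = fluorescence polarization (mP) | evaluation = percent inhibition from loss of millipolarization | control set = unlabelled peptide and DMSO controls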
# DYRK1A inh = Dyrk1A (rat) kinase inhibition | Q63470 | ADP-Glo luminescence, NFATc1 peptide | inhibition, % at 12.5 µM | 310,000 compounds, 0.43% hits | AID 504441; in the data active = inhibition above about 50%;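 note: plate controls were vehicle with enzyme for no effect and no enzyme for full effect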
# Rtt109 HAT inh = blocks Candida albicans Rtt109/Vps75 acetyltransferase activity | Q5AAJ8 | purified Rtt109/Vps75, ThioGlo CoA-SH fluorescence, 4 h | inhibition, % at 34.9 µM | 330,000 compounds, 0.16% hits | AID 540336;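 active = inhibition of at least 50% in every replicate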
# Target sequence (Q5AAJ8 whole entry, looked up): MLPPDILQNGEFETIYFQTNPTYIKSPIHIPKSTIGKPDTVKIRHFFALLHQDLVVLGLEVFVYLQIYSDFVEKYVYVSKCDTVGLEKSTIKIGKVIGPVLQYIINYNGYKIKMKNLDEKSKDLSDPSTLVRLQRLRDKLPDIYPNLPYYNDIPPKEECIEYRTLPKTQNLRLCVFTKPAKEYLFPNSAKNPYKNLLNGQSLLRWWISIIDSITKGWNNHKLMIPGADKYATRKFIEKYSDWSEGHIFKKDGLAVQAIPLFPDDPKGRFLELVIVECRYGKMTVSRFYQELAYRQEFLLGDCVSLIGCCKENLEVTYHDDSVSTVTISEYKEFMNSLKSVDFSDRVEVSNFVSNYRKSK
# Dyrk1A artifact = ADP-Glo luciferase interference, Dyrk1A counter-screen; 1,300 tested, under 10 active; AC50, µM (top dose mostly 12 µM), for the others: at the highest dose activity change, negative = inhibition; AID 588348; shares compounds with DYRK1A inh; ADP-Glo luciferase artifact assay, no Dyrk1A, luminescence;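 active = fitted half-maximal dose AC50 no more than ten times the top valid tested dose, with luminescence dropping as dose rises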
# Active calls of the source: *; / = no result given; ! = not active in a repeat. Compounds with a hit are over-represented: about 2.2% of the library has one in this group of screens.
SMILES,dFosB act,CAL PDZ FP-1,CDK5 inh,CAL PDZ FP-2,DYRK1A inh,Rtt109 HAT inh,Dyrk1A artifact
COc1ccc(-n2nc(C(=O)NCC(=O)N3CCN(c4cccc(Cl)c4)CC3)c3ccccc3c2=O)c(OC)c1,-6,/,3,-1,-2,-2,/
Cc1ccc2c(c1C)-c1c(ccc(C)c1C)C(=O)C2=O,-29,-3,2,1,54*,3,9%
Fc1ccccc1-c1nc(-c2ccc(-c3nn[nH]n3)cc2)no1,-15,-18,3,-3,59*,4,2%
CCOCC(=O)Nc1nc2c(s1)C(=O)CC(C)(C)C2,-7,/,0,0,57*,-3,9%
CC1CCc2c(C(=O)Nc3cccc(-c4nn[nH]n4)c3)csc2C1 (stereo not given),-12,1,-2,-3,67*,8,10%
CN(C)CCNC(=O)c1cc2c(s1)-c1ccccc1OC2,-3,/,2,-4,68*,-6,7%
COc1ccc(C(=O)N2CCN(c3ccc(F)cc3)CC2)cc1S(=O)(=O)NC1CC1,-8,/,-1,0,/,-3,/
COc1ccc2[nH]c(C(=O)N/N=C/c3ccccc3OC)cc2c1,-11,-1,1,0,63*,-1,10%
CCOC(=O)C(Cc1ccc(O)cc1)NC(=O)CCc1c[nH]c2ccccc12 (stereo not given),-7,-6,1,0,51*,4,12%
COc1ccc(OC)c(-c2csc(NC(=O)c3ccc(F)cc3)n2)c1,8,-3,0,-3,8,-3,/
CCc1nc2nc(C)c(NS(=O)(=O)c3ccc(C)c(C)c3)c(=O)n2[nH]1,-3,-1,-2,-3,-3,0,/
CCc1ccc(S(=O)(=O)Nc2cccc(-c3ccc4nnc(C)n4n3)c2)s1,1,-4,-2,0,-2,-6,/
COc1cc(/C=N/N2C(=O)CSC2=S)ccc1O,-1,-9,4,0,52*,25,10%
COC(=O)c1cc(C)nc2c1C(=O)C(=O)C=C2N1CCOCC1,-6,-5,5,1,61*,6,8%
CC1(C)CC(=O)c2c(nc3ccccc3c2N)C1,-15,-1,2,/,5,1,/
COc1ccc2cc3cc(C(=O)NCCC(C)C)oc3nc2c1,-18,-3,1,-1,12,-4,/
O=C1NC[C@H](Cc2ccccc2)N(C[C@H]2CCCN2C[C@H](Cc2ccccc2)N2C[C@H](Cc3ccccc3)N(CC3CCCCCC3)C(=O)C2=O)C1=O,0,-2,1,0,/,-3,/
COc1ccccc1C(=O)Nc1ccnn1C1CCN(CCCc2ccccc2)CC1,-2,-5,0,-4,4,-6,/
O=c1cc(-c2ccc(O)c(O)c2)oc2cc(O[C@@H]3O[C@H](CO)[C@@H](O)[C@H](O)[C@H]3O)cc(O)c12,19*,-4,3,-1,60*,19,9%
Cc1ccc(NC(=O)c2sccc2-n2cccc2)c(Cl)c1,3,0,-4,-2,9,/,/
Cc1ccccc1CN1CCN(Cc2cc(=O)c3ccccc3[nH]2)CC1CCO (stereo not given),-10,/,0,0,/,-7,/
O=C(Nc1ccc(Cl)c(Cl)c1)OCc1cnc(Cl)s1,0,-1,0,0,59*,18,7%
Nc1c(C(=O)O)ccc2c1C(=O)c1ccccc1C2=O,-12,-1,4,-1,88*,2,7%
Cc1cccc(C(=O)N2CCN(CCNC(=O)C(=O)Nc3ccc(F)cc3)CC2)c1,-3,-1,0,-3,1,11,/
Cn1cc(/C=N/NC(=O)c2cccc([N+](=O)[O-])c2)c2ccccc21,8,1,-5,0,11,1,/
SMILES,dFosB act,CAL PDZ FP-1,CDK5 inh,CAL PDZ FP-2,DYRK1A inh,Rtt109 HAT inh,Dyrk1A artifact
N#Cc1c(C(F)(F)F)cc(-c2cccc(Cl)c2)[nH]c1=O,-8,-4,0,-3,54*,6,8%
O=C(N/N=C/c1cccc(O)c1)N/N=C/c1cccc(O)c1,-14,-8,-1,/,54*,-1,8%
O=C1C2C(c3ccccc3)CC=CC2[C@H](c2ccoc2)N1Cc1ccccc1 (stereo not given in full),3,5,0,-1,60*,12,11%
O=C(Nc1ccc2cccnc2c1)c1ccc(Br)cc1,-12,-5,1,/,-4,6,/
Cc1cc2cc(CNC(=O)c3ccc(S(=O)(=O)N4CCCC4)cc3)ccc2n1C,-8,5,2,1,5,-7,/
CSc1ccc(Cn2nnc(C(=O)Nc3ccc(C)c(C)c3)c2N)cc1,-9,/,0,0,-2,1,/
COc1cc(/C=C2/C(=N)N3C(SC)=NSC3=NC2=O)ccc1OC(=O)c1ccco1,-13,-8,1,-3,58*,10,11%
Oc1ccc(/C=N/n2c(COc3ccccc3)n[nH]c2=S)c(O)c1,-8,-15,10,0,67*,-4,10%
COc1cccc(CNC(=O)c2ccc(C)c(NC3=NC4CS(=O)(=O)CC4S3)c2)c1 (stereo not given),6,/,0,-1,-1,5,/
C[C@@H]1O[C@@H](OC[C@H]2O[C@@H](Oc3cc(O)c4c(=O)cc(-c5ccc(O)c(O)c5)oc4c3)[C@H](O)[C@@H](O)[C@@H]2O)[C@H](O)[C@H](O)[C@H]1O,12,-4,-1,0,59*,7,13%
Cc1cc(Br)ccc1NC(=O)CSc1nnc(CN2CCOCC2)n1C,0,-4,-2,0,3,-10,/
O=C1c2ccccc2-c2onc3ccc(N4CCCC4)c1c23,-131,2,6,0,77*,12,9%
CCN1CCN(Cc2ccc(NC(=O)c3cc(NC(=O)c4nccnc4N)cc(OC)c3)cc2C(F)(F)F)CC1,-32,-5,11,-4,55*,-3,9%
Nc1ccc2c(c1)C(=O)C(=O)c1ccccc1-2,1,0,2,1,89*,-9,7%
O=C(N/N=C/c1ccccn1)c1cc(-c2ccccc2Cl)n[nH]1,-18,/,-6,-4,51*,1,9%
Fc1ccc(-c2csc(-c3cccnc3)n2)cc1F,5,0,1,-3,4,1,/
Cc1cc(C)c2nc(N(CCCN(C)C)C(=O)C3=COCCO3)sc2c1,-1,-3,0,-2,3,16,/
Cc1ncc(CO)c(/C=N/Nc2ccc(C(F)(F)F)cn2)c1O,-7,-2,3,-2,50*,-7,9%
CSc1cccc(NC(=O)c2c(Cl)cnn2C)c1,-3,0,0,-1,53*,0,9%
